The text below walks through data of ChEMBL document CHEMBL1641604, “Application of p21 and klf2 reporter gene assays to identify selective histone deacetylase inhibitors for cancer therapy” (Bioorg Med Chem Lett, 2011).

Common to all, as to format: functional
Assay [1] has as its system HeLa. The assay can be described thus: Induction of p21 promoter gene in human HeLa cells assessed as percent induction activity at 3 uM relative to SNDX-275.
Assay [2] deals with A204. The assay can be described thus: Induction of klf2 promoter gene in human A204 cells assessed as percent induction activity at 3 uM relative to SNDX-275.
The subject of assay [3] is HeLa. Kind of assay: Selectivity ratio for induction of p21 promoter gene in human HeLa cells to induction of klf2 promoter gene in human A204 cells at 3 uM.
In assay [4] the test system is HeLa. Kind of assay: Induction of p21 promoter gene in human HeLa cells assessed as percent induction activity at 10 uM relative to SNDX-275.
Assay [5] has as its system A204. The assay can be described thus: Induction of klf2 promoter gene in human A204 cells assessed as percent induction activity at 10 uM relative to SNDX-275.
In assay [6] the test system is HeLa. The assay can be described thus: Selectivity ratio for induction of p21 promoter gene in human HeLa cells to induction of klf2 promoter gene in human A204 cells at 10 uM.
Assay [7] has as its system HeLa. The assay can be described thus: Antiproliferative activity against human HeLa cells assessed as growth at 3 uM after 24 hrs. As to conditions: read-out: Activity. The method, boiled down:
(§1)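 HeLa and A204 cells exposed to test agents at 3 or 10 µM for 24 h. Growth is expressed as percent of vehicle-treated control cells.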

The test system of assay [8] is HeLa. The assay can be described thus: Antiproliferative activity against human HeLa cells assessed as growth at 10 uM after 24 hrs. As to conditions: read-out: Activity. The method, boiled down: as §1
Assay [9] concerns A204. Kind of assay: Antiproliferative activity against human A204 cells assessed as growth at 3 uM after 24 hrs. As to conditions: A204, 24 h, read-out: Activity. In a few lines:
as §1

Assay [10] deals with A204. Kind of assay: Antiproliferative activity against human A204 cells assessed as growth at 10 uM after 24 hrs. As to conditions: A204, 24 h, read-out: Activity. The method, boiled down:
as §1

On to `Nc1ccccc1NC(=O)/C=C/c1ccc(C(NCCCN2CCOCC2)C(=O)Nc2ccc(OC(F)(F)F)cc2)cc1` (stereo unspecified), for which the Activity with HeLa [1] was 83%; in the assay with A204 [2] it was 38%; in the assay with HeLa [3], 2.2; in the assay on HeLa [4] it was 144%; with A204 [5], 58%; in the assay on HeLa [6] it was 2.5.
Turning to `Nc1ccccc1NC(=O)/C=C/c1ccc(C(NCCN2CCCCC2)C(=O)Nc2ccc(OC(F)(F)F)cc2)cc1` (stereo unspecified), the Activity with HeLa [1] is 112%; with A204 [2], 39%; in the assay on HeLa [3], 2.9; in the assay with HeLa [4], 136%; with A204 [5], 40%; in the assay with HeLa [6], 3.4. Besides, the growth at 3 µM with HeLa [7] turned out to be 105%; with A204 [9], 95%. Besides, the figures for the growth at 10 µM in the assay with HeLa [8] and with A204 [10] were 61% and 88%, respectively.
`Nc1ccccc1NC(=O)/C=C/c1ccc(C(NCCCN2CCOCC2)C(=O)Nc2ccc(C(F)(F)F)cc2)cc1` (stereo unspecified): the Activity in the assay with HeLa [1] amounted to 139%; in the assay on A204 [2], 73%; in the assay with HeLa [3], 1.9; in the assay with HeLa [4] it was 130%; in the assay with A204 [5], 79%; in the assay with HeLa [6] it was 1.7.
For the compound `Nc1ccccc1NC(=O)/C=C/c1ccc(C(N)C(=O)Nc2ccc(C(F)(F)F)cc2)cc1` (stereo unspecified), the Activity with HeLa [1] was 31%; in the assay with A204 [2], 32%; with HeLa [3], 1; with HeLa [4], 73%; with A204 [5] it was 40%; with HeLa [6], 1.8.
With `CC(CNC(C(=O)Nc1ccc(OC(F)(F)F)cc1)c1ccc(/C=C/C(=O)Nc2ccccc2N)cc1)N1CCOCC1` (stereo unspecified), the Activity was found to be 160% in the assay with HeLa [1]; 72% with A204 [2]; 2.2 in the assay with HeLa [3]; 104% in the assay with HeLa [4]; 44% in the assay on A204 [5]; 2.4 with HeLa [6]. In addition, the growth at 3 µM in the assay with HeLa [7] amounted to 107%; in the assay on A204 [9], 97%. Besides, the growth at 10 µM in the assay on HeLa [8] was 83%; with A204 [10], 93%.
In the case of `Nc1ccccc1NC(=O)/C=C/c1ccc(C(NCc2ccco2)C(=O)Nc2ccc(C(F)(F)F)cc2)cc1` (stereo unspecified), the Activity amounted to 19% with HeLa [1]; 30% in the assay with A204 [2]; 0.6 in the assay on HeLa [3]; 36% in the assay with HeLa [4]; 21% in the assay on A204 [5]; 1.7 with HeLa [6].
`CN(C)CCNC(C(=O)Nc1ccc(C(F)(F)F)cc1)c1ccc(/C=C/C(=O)Nc2ccccc2N)cc1` (stereo unspecified): the Activity with HeLa [1] came out at 138%; in the assay with A204 [2], 69%; in the assay on HeLa [3], 2; in the assay with HeLa [4], 134%; with A204 [5], 93%; with HeLa [6], 1.4.
As to `Nc1ccccc1NC(=O)/C=C/c1ccc(C(NCCN2CCCCC2)C(=O)Nc2ccc(C(F)(F)F)cc2)cc1` (stereo unspecified), the Activity in the assay on HeLa [1] was determined as 163%; in the assay with A204 [2], 69%; in the assay on HeLa [3], 2.4; in the assay with HeLa [4], 77%; in the assay on A204 [5] it was 85%; with HeLa [6], 0.9.
As for `Nc1ccccc1NC(=O)/C=C/c1ccc(C(NCCC2(O)CCOCC2)C(=O)Nc2ccc(C(F)(F)F)cc2)cc1` (stereo unspecified), the Activity with HeLa [1] was 55%; in the assay on A204 [2], 64%; in the assay with HeLa [3], 0.9; in the assay with HeLa [4], 96%; in the assay with A204 [5], 68%; in the assay with HeLa [6] it was 1.4.
In the case of `N#Cc1ccc(-c2ccc(NC(=O)C(NCCN3CCCCC3)c3ccc(/C=C/C(=O)Nc4ccccc4N)cc3)cc2)cc1` (stereo unspecified), the Activity in the assay on HeLa [1] worked out at 128%; with A204 [2], 72%; with HeLa [3], 1.8; with HeLa [4] it was 157%; in the assay on A204 [5], 92%; in the assay on HeLa [6], 1.7.
As to `Nc1ccccc1NC(=O)/C=C/c1ccc(C(NCCN2C[C@@H]3C[C@H]2CO3)C(=O)Nc2ccc(OC(F)(F)F)cc2)cc1` (stereo partly specified), the Activity in the assay on HeLa [1] worked out at 98%; in the assay with A204 [2] it was 39%; with HeLa [3], 2.6; in the assay with HeLa [4] it was 152%; with A204 [5] it was 63%; in the assay with HeLa [6], 2.4. Besides, the growth at 3 µM in the assay with HeLa [7] turned out to be 103%; with A204 [9], 97%. The growth at 10 µM turned out to be 82% in the assay with HeLa [8] and 90% with A204 [10].
Regarding `Nc1ccccc1NC(=O)/C=C/c1ccc(C(C(=O)Nc2ccc(C3CC3)cc2)N2CCCC2)cc1` (stereo unspecified), the Activity was 100% in the assay with HeLa [1]; 58% with A204 [2]; 1.7 in the assay on HeLa [3]; 148% in the assay on HeLa [4]; 98% with A204 [5]; 1.5 in the assay on HeLa [6].
`Nc1ccccc1NC(=O)/C=C/c1ccc(C(NCCCN2CCOCC2)C(=O)Nc2ccc(C3CC3)cc2)cc1` (stereo unspecified): the Activity turned out to be 117% in the assay on HeLa [1]; 70% with A204 [2]; 1.7 with HeLa [3]; 178% with HeLa [4]; 95% in the assay on A204 [5]; 1.9 in the assay on HeLa [6].
Consider `CN(CCN1CCOCC1)C(C(=O)Nc1ccc(C(F)(F)F)cc1)c1ccc(/C=C/C(=O)Nc2ccccc2N)cc1` (stereo unspecified), for which the Activity worked out at 72% with HeLa [1]; 70% with A204 [2]; 1 in the assay with HeLa [3]; 121% in the assay with HeLa [4]; 82% with A204 [5]; 1.5 in the assay with HeLa [6].
Take `CN(C)CCNC(C(=O)Nc1ccc(OC(F)(F)F)cc1)c1ccc(/C=C/C(=O)Nc2ccccc2N)cc1` (stereo unspecified): the Activity with HeLa [1] worked out at 152%; in the assay on A204 [2], 85%; in the assay on HeLa [3], 1.8; with HeLa [4], 182%; in the assay with A204 [5], 74%; in the assay with HeLa [6], 2.5.
As to `CN(C)C(C(=O)Nc1ccc(C(F)(F)F)cc1)c1ccc(/C=C/C(=O)Nc2ccccc2N)cc1` (stereo unspecified), the Activity in the assay on HeLa [1] was found to be 24%; in the assay with A204 [2], 45%; in the assay with HeLa [3], 0.5; in the assay with HeLa [4], 43%; in the assay with A204 [5], 33%; in the assay with HeLa [6], 1.3.
For `COCCNC(C(=O)Nc1ccc(C(F)(F)F)cc1)c1ccc(/C=C/C(=O)Nc2ccccc2N)cc1` (stereo unspecified), the Activity in the assay on HeLa [1] worked out at 36%; in the assay with A204 [2], 45%; in the assay on HeLa [3], 0.8; with HeLa [4], 64%; in the assay on A204 [5], 56%; in the assay on HeLa [6], 1.1.
With `Nc1ccccc1NC(=O)/C=C/c1ccc(C(NCCN2CCCCC2)C(=O)Nc2ccc(-c3ccc(C(F)(F)F)c(F)c3)cc2)cc1` (stereo unspecified), the Activity is 77% with HeLa [1]; 32% in the assay with A204 [2]; 2.4 in the assay with HeLa [3]; 92% in the assay on HeLa [4]; 54% with A204 [5]; 1.7 in the assay on HeLa [6].
Take `Nc1ccccc1NC(=O)/C=C/c1ccc(C(C(=O)Nc2ccc(C(F)(F)F)cc2)N2CCCC2)cc1` (stereo unspecified): the Activity in the assay on HeLa [1] was 85%; with A204 [2] it was 62%; in the assay with HeLa [3] it was 1.4; with HeLa [4] it was 89%; in the assay with A204 [5], 69%; in the assay on HeLa [6] it was 1.3.
For the compound `CC(C)c1ccc(-c2ccc(NC(=O)C(NCCN3CCCCC3)c3ccc(/C=C/C(=O)Nc4ccccc4N)cc3)cc2)cc1` (stereo unspecified), the Activity in the assay on HeLa [1] was determined as 77%; with A204 [2], 42%; with HeLa [3], 1.8; with HeLa [4] it was 130%; with A204 [5], 63%; in the assay with HeLa [6], 2.1.
For `Nc1ccccc1NC(=O)/C=C/c1ccc(C(NCCN2CCSCC2)C(=O)Nc2ccc(C(F)(F)F)cc2)cc1` (stereo unspecified), the Activity amounted to 71% in the assay with HeLa [1]; 77% in the assay with A204 [2]; 0.9 with HeLa [3]; 95% in the assay on HeLa [4]; 63% in the assay with A204 [5]; 1.5 in the assay with HeLa [6].
On to `CN(CCN1CCOCC1)C(C(=O)Nc1ccc(OC(F)(F)F)cc1)c1ccc(/C=C/C(=O)Nc2ccccc2N)cc1` (stereo unspecified), for which the Activity in the assay on HeLa [1] was 61%; with A204 [2], 39%; with HeLa [3] it was 1.6; in the assay with HeLa [4], 109%; in the assay on A204 [5], 71%; in the assay on HeLa [6], 1.5.
Regarding `Nc1ccccc1NC(=O)/C=C/c1ccc(C(NCCN2CCCCC2)C(=O)Nc2ccc(-c3ccc(C(F)(F)F)cc3F)cc2)cc1` (stereo unspecified), the Activity in the assay with HeLa [1] was found to be 110%; in the assay on A204 [2], 65%; in the assay with HeLa [3], 1.7; in the assay with HeLa [4] it was 153%; in the assay with A204 [5] it was 84%; with HeLa [6] it was 1.8.
Regarding `CC(CNC(C(=O)Nc1ccc(-c2ccc(C3CC3)cc2)cc1)c1ccc(/C=C/C(=O)Nc2ccccc2N)cc1)N1CCOCC1` (stereo unspecified), the Activity with HeLa [1] is 161%; in the assay with A204 [2], 75%; in the assay with HeLa [3], 2.2; with HeLa [4] it was 196%; with A204 [5] it was 98%; with HeLa [6], 2.
